Published values collected from several papers.
Each line is one published result; the experiments were not run side by side.
Organism: Plasmodium falciparum
Read-out: parasite growth

SMILES	method	strain	tested at	time	setting	quantity	value
CCn1cc(C(=O)O)c(=O)c2cc(F)c(N3CCC(C)CC3)cc21	–	3D7	–	72 h	blood stage	EC50	> 10000 nM
COc1ccc(Nc2ccnc3cc(-c4ccc(S(=O)(=O)N5CCN(C)CC5)cc4)ccc23)cc1Cl	–	D6	–	–	drug-resistant strain, blood stage	EC50	12 nM
CCCC1CCN(c2cc3c(cc2F)c(=O)c(C(=O)OCC)cn3CC)CC1	–	3D7	–	72 h	blood stage	EC50	30 nM
O=C(c1ccc(Nc2nccc(-c3ccc4ccccc4c3)n2)cc1)N1CCC(N2CCCC2)CC1	SYBR Green	3D7	1 µM	–	blood stage	inhibition	> 75%
CN1CCN(c2ncc(-c3ccc4c(Nc5cnccn5)ccnc4c3)cn2)CC1	–	D6	–	–	drug-resistant strain, blood stage	EC50	26 nM
Cc1ccc(-c2ccccc2C(=O)Nc2c(C)cccc2C(=O)O)cc1	SYBR Green	NF54	10 µM	96 h	blood stage	inhibition	8.4%
CCn1cc(-c2nnc(-c3cccnc3)o2)c(=O)c2cc(F)c(N3CCC(C)CC3)cc21	–	3D7	–	72 h	blood stage	EC50	> 10000 nM
CN1CCN(c2nccc(Nc3ccc4c(Nc5cnccn5)ccnc4c3)n2)CC1	–	D6	–	–	drug-resistant strain, blood stage	EC50	180 nM
CCn1cc(-c2nc(C)no2)c(=O)c2cc(F)c(N3CCC(Cc4ccccc4)CC3)cc21	–	3D7	–	72 h	blood stage	EC50	9 nM
O=C(Nc1cc(F)ccc1C(=O)O)c1ccc(-c2ccccc2)cc1	SYBR Green	NF54	10 µM	96 h	blood stage	inhibition	17.2%
Cc1ccc(Nc2ccnc3cc(-c4ccc(S(=O)(=O)N5CCN(C)CC5)cc4)ccc23)cc1Cl	–	D6	–	–	drug-resistant strain, blood stage	EC50	64 nM
O=C(Nc1ccc(F)cc1C(=O)O)c1ccc(-c2ccccc2)cc1	SYBR Green	NF54	10 µM	96 h	blood stage	inhibition	12.7%
CCn1cc(-c2nc(C)no2)c(=O)c2cc(F)c(N3CCC(C)(C)CC3)cc21	–	3D7	–	72 h	blood stage	EC50	1480 nM
c1cnc(Nc2ccnc3cc(-c4cn[nH]c4)ccc23)cn1	–	D6	–	–	drug-resistant strain, blood stage	EC50	940 nM
O=C(Nc1c(F)cccc1C(=O)O)c1ccc(-c2ccccc2)cc1	–	NF54	2 µM	48 h	gametocyte	inhibition	38.8%
